What was measured:
[1] = tested on: LLC-PK1; assay: Ratio of permeability from apical to basolateral side over basolateral to apical side in pig LLC-PK1 cells expressing human MDR1; format: ADME, cell-based, Sus scrofa
[2] = Oral bioavailability in Beagle dog at 1 mg/kg; format: ADME, organism-based, Canis lupus familiaris; conditions: Beagle, in vivo
Outline: (§1)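 Male SD rats, male Beagle dogs, male rhesus monkeys given single doses iv (PEG400/EtOH/H2O 50/10/40) or po by gavage (0.5% methylcellulose suspension). Rats 1 mg/kg iv and 3 mg/kg po; dogs and monkeys 0.3 mg/kg iv and 1 mg/kg po. Plasma sampled at multiple times up to 24 h, deproteinized with ethanol plus internal standard. Mean of n = 3 animals/dose.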

[3] = tested on: Mus musculus; assay: Ex vivo receptor occupancy of histamine H3 receptor expressed in po dosed MDR1a deficient CF1 mouse plasma assessed by brain occupancy/brain to plasma ratio after 2 hrs; format: functional
Outline: (§2)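 Female wild-type and mdr1a (−/−) CF-1 mice given vehicle or compound po (0.1–3 mg/kg) and decapitated at 2 h. Coronal striatal sections (20 μm) incubated 10 min at room temperature with 400 pM tritiated quinazolinone H3 inverse agonist radioligand in sodium phosphate buffer. Nonspecific binding defined with 10 μM R-α-methylhistamine. Sections imaged 6 h by beta-Imager. Brain Occ90 obtained from occupancy versus brain concentration. Plasma Occ90 = brain Occ90/brain-to-plasma ratio.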

[4] = Oral bioavailability in rhesus monkey at 1 mg/kg; format: ADME, organism-based, Macaca mulatta; conditions: in vivo; outline: as §1
[5] = Oral bioavailability in Sprague-Dawley rat at 3 mg/kg; format: ADME, organism-based; conditions: in vivo; outline: as §1
[6] = Cmax in Sprague-Dawley rat at 1 mg/kg, iv and 3 mg/kg, po; format: ADME, organism-based; conditions: in vivo; outline: as §1
[7] = Drug level in Sprague-Dawley rat cerebrospinal fluid at 10 mg/kg, po after 2 hrs; format: ADME, organism-based; design: dose 10 mg/kg, route oral; conditions: read-out: Drug uptake
Outline: (§3)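 Male SD rats dosed orally at 10 mg/kg. Plasma, brain and CSF concentrations determined 2 h after dosing. Brain/plasma ratio taken from these levels. Mean of n = 3 animals.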

[8] = AUC (0 to infinity) in Beagle dog at 1 mg/kg, po; format: ADME, organism-based, Canis lupus familiaris, Plasma; design: time infinity, dose 1 mg/kg, route oral; conditions: Beagle, plasma; outline: as §1
[9] = Ratio of drug level in cerebrospinal fluid to brain in Sprague-Dawley rat at 10 mg/kg, po after 2 hrs; format: ADME, organism-based, CSF/Brain; design: dose 10 mg/kg, route oral; conditions: in vivo
[10] = target: T1, Histamine H3 receptor (Homo sapiens, UniProt Q9Y5N1); assay: Displacement of [3H]N-alpha-methylhistamine from human recombinant histamine H3 receptor expressed in CHO-K1 cells; format: cell-based
T1 sequence (Q9Y5N1 whole entry): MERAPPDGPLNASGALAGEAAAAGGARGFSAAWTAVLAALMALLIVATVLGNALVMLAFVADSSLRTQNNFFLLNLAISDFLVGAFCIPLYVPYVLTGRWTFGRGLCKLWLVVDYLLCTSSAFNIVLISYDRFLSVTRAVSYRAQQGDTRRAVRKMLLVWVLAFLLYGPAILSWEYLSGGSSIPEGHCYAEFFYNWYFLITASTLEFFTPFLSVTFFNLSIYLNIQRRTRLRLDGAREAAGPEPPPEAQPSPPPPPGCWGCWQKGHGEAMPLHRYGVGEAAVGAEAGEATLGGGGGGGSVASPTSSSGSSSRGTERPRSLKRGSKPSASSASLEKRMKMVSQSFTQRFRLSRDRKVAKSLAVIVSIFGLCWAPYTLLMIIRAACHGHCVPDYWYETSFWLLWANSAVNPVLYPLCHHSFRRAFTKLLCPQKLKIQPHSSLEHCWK

[11] = tested on: Brain; assay: Ex vivo drug level in mdr1a deficient CF1 mouse brain at 1 mg/kg, po after 2 hrs; format: ADME, organism-based; design: dose 1 mg/kg, route oral
Outline: (§4)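 Female mdr1a (+/+) and mdr1a (−/−) CF-1 mice dosed by oral gavage. Terminal blood and whole brain collected 2 h later. Brain homogenized by ultrasonication in 4 volumes water. Plasma and brain deproteinized with ethanol plus internal standard, then measured by LC-MS/MS (positive ESI, MRM). Mean ± SE, n = 3. Brain/plasma ratios calculated from mean values.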

[12] = Cmax in Beagle dog at 0.3 mg/kg, iv and 1 mg/kg, po; format: ADME, organism-based, Canis lupus familiaris; conditions: in vivo; outline: as §1
[13] = target: Voltage-gated inwardly rectifying potassium channel KCNH2 (Homo sapiens, UniProt Q12809); assay: Antagonist activity at human ERG in HEK293 cells assessed as inhibition of [35S]N-[(4R)-1'-[(2R)-6-cyano-1,2,3,4-tetrahydro-2-naphthalenyl]-3,4-dihydro-4-hydroxyspiro[2H-1-benzopyran-2,4'-piperidin]-6-yl]methanesulfonamide binding
Voltage-gated inwardly rectifying potassium channel KCNH2, sequence (Q12809 whole entry): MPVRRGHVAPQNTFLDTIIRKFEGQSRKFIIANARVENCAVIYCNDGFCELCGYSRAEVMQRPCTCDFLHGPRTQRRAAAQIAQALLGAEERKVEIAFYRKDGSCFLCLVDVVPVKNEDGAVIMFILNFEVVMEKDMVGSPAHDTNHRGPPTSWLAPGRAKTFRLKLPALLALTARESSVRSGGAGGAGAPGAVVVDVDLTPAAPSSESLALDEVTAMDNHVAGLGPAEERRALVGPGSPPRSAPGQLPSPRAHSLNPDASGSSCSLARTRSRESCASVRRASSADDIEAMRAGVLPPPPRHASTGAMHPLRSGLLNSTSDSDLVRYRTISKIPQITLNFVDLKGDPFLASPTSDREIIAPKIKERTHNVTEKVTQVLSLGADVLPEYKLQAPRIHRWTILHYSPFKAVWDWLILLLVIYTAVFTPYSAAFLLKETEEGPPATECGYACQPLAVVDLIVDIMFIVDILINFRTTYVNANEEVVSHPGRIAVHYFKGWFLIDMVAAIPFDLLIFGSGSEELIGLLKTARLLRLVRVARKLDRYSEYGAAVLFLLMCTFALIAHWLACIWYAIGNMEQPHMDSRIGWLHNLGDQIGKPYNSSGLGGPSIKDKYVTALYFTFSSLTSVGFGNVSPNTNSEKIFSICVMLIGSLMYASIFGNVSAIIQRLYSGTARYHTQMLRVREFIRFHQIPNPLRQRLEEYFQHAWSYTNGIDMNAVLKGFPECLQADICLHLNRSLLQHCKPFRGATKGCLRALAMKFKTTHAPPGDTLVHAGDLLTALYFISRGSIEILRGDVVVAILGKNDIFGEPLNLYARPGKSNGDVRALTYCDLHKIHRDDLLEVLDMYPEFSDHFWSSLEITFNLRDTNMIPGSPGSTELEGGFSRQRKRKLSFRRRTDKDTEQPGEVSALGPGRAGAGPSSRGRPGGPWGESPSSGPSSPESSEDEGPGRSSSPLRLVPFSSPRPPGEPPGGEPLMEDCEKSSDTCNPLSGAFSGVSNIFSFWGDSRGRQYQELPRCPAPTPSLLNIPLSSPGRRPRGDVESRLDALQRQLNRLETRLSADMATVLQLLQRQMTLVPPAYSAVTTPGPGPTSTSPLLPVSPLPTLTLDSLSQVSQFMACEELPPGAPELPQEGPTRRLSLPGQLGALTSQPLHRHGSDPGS

[14] = Plasma clearance in Sprague-Dawley rat at 1 mg/kg, iv; format: ADME, organism-based; design: dose 1 mg/kg, route intravenous; outline: as §1
[15] = target: Histamine H3 receptor (Mus musculus, UniProt P58406); assay: Displacement of [3H]N-alpha-methylhistamine from mouse recombinant histamine H3 receptor
Histamine H3 receptor (Mus musculus, UniProt P58406), sequence (P58406 whole entry): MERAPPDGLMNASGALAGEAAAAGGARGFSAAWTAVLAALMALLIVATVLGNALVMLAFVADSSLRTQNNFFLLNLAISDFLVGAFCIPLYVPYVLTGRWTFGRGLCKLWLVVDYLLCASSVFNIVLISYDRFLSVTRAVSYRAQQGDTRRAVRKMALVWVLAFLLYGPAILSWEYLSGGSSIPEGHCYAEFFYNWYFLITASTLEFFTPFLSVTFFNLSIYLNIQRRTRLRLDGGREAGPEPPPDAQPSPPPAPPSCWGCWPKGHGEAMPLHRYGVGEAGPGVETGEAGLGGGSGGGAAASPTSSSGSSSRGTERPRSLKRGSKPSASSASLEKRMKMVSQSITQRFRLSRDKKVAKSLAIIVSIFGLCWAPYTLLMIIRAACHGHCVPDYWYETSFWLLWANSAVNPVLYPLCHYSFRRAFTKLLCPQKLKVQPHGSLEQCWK

[16] = Ratio of drug level brain to plasma in wild type mdr1a (+/+) CF1 mouse at 1 mg/kg, po after 2 hrs; format: ADME, organism-based; design: dose 1 mg/kg, route oral; conditions: read-out: BPR; outline: as §4
[17] = tested on: Mus musculus; assay: Ex vivo receptor occupancy of histamine H3 receptor expressed in wild type po dosed CF1 mouse brain after 2 hrs; format: functional; outline: as §2
[18] = tested on: Mus musculus; assay: Toxicity against in ICR mouse assessed as gross behavior activity at 100 mg/kg; format: organism-based; design: dose 100 mg/kg; conditions: in vivo
Outline: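 Mice dosed orally at 100 mg/kg. Scored for psychomotor and motor activity, muscle tone, CNS excitation, autonomic responses and reflexes.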

[19] = target: Histamine H4 receptor (Homo sapiens, UniProt Q9H3N8); assay: Inhibition of human histamine H4 receptor
Histamine H4 receptor, sequence (Q9H3N8 whole entry): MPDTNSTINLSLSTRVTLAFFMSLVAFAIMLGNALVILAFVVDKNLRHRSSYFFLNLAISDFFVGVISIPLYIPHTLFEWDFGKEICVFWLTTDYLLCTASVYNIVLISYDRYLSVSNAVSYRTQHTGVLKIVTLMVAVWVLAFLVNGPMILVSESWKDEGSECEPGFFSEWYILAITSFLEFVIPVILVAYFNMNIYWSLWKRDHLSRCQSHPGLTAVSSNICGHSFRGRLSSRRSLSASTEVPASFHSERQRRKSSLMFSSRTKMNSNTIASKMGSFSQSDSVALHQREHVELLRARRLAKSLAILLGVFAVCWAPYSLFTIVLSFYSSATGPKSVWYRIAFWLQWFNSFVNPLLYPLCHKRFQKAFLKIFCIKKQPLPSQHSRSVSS

[20] = tested on: Brain; assay: Drug level in Sprague-Dawley rat brain at 10 mg/kg, po after 2 hrs; format: ADME, organism-based; design: dose 10 mg/kg, route oral; conditions: in vivo; outline: as §3
[21] = tested on: Mus musculus; assay: Ex vivo receptor occupancy of histamine H3 receptor expressed in po dosed wild type CF1 mouse plasma assessed by brain occupancy/brain to plasma ratio after 2 hrs; format: functional; outline: as §2
[22] = tested on: Canis familiaris; assay: Toxicity against in anesthetized Beagle dog assessed as cardiovascular effects; format: organism-based, Canis lupus familiaris; conditions: in vivo
Outline: (§5)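 Anesthetized, ventilated dogs given 3 mg/kg iv and monitored for cardiovascular effects.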

[23] = target: Histamine H3 receptor (Rattus norvegicus, UniProt Q9QYN8); assay: Displacement of [3H]N-alpha-methylhistamine from rat recombinant histamine H3 receptor expressed in HEK293 cells; format: cell-based
Histamine H3 receptor (Rattus norvegicus, UniProt Q9QYN8), sequence (Q9QYN8 whole entry): as the sequence (P58406 whole entry) above, with A15T, T286A, G290A, H387R, V389I counted along it

[24] = AUC (0 to infinity) in Sprague-Dawley rat at 3 mg/kg, po; format: ADME, organism-based; design: time infinity, dose 3 mg/kg, route oral; conditions: plasma; outline: as §1
[25] = AUC (0 to infinity) in rhesus monkey at 1 mg/kg, po; format: ADME, organism-based, Macaca mulatta, Plasma; design: time infinity, dose 1 mg/kg, route oral; conditions: plasma; outline: as §1
[26] = Plasma clearance in rhesus monkey at 0.3 mg/kg, iv; format: ADME, organism-based, Macaca mulatta; design: dose 0.3 mg/kg, route intravenous; outline: as §1
[27] = target: Histamine H2 receptor (Homo sapiens, UniProt P25021); assay: Inhibition of human histamine H2 receptor
Histamine H2 receptor, sequence (P25021 whole entry): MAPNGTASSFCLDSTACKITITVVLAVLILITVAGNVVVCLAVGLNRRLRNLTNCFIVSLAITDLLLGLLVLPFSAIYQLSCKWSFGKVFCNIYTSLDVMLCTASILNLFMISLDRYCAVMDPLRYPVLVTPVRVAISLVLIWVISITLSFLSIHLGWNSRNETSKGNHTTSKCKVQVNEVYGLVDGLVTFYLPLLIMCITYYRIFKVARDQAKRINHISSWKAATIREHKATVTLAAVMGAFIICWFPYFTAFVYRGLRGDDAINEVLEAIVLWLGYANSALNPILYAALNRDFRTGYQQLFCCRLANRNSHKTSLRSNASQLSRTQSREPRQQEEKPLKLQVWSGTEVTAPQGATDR

[28] = Ex vivo drug level wild type mdr1a (+/+) CF1 mouse plasma at 1 mg/kg, po after 2 hrs; format: ADME, organism-based; design: dose 1 mg/kg, route oral; conditions: read-out: Drug uptake; outline: as §4
[29] = Ratio of drug level brain to plasma in mdr1a (-/-) deficient CF1 mouse at 1 mg/kg, po after 2 hrs; format: ADME, organism-based; design: dose 1 mg/kg, route oral; conditions: read-out: BPR; outline: as §4
[30] = tested on: LLC-PK1; assay: Ratio of permeability from apical to basolateral side over basolateral to apical side in pig LLC-PK1 cells expressing mouse MDR1a; format: ADME, cell-based, Sus scrofa
[31] = tested on: Rattus norvegicus; assay: Ex vivo receptor occupancy of histamine H3 receptor in Sprague-Dawley rat assessed as drug level in brain at 1 mg/kg, po after 2 hrs; format: functional
Outline: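 Male SD rats given vehicle or 1 mg/kg compound by oral gavage and decapitated at 2 h. Striatal sections (20 μm) incubated 10 min at room temperature with 400 pM tritiated H3 inverse agonist radioligand in sodium phosphate buffer. Nonspecific binding defined with 10 μM R-α-methylhistamine. Beta-Imager exposure 6 h. Drug levels measured by LC-MS/MS.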

[32] = target: Histamine H1 receptor (Homo sapiens, UniProt P35367); assay: Inhibition of human histamine H1 receptor
Histamine H1 receptor, sequence (P35367 whole entry): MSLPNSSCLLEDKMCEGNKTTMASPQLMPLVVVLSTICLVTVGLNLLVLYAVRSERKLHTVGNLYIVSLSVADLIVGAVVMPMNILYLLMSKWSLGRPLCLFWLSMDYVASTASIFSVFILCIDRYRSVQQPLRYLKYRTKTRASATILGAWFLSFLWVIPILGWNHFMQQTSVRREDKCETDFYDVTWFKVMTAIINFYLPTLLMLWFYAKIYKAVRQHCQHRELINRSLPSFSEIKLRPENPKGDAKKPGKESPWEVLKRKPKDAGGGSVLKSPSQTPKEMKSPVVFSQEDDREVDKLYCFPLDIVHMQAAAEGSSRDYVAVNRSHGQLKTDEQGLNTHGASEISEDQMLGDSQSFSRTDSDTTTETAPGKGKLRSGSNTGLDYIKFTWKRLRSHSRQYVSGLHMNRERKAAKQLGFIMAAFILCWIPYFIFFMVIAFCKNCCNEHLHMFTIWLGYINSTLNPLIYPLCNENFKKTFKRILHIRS

[33] = Ex vivo drug level in mdr1a (-/-) deficient CF1 mouse plasma at 1 mg/kg, po after 2 hrs; format: ADME, organism-based; design: dose 1 mg/kg, route oral; conditions: read-out: Drug uptake; outline: as §4
[34] = Cmax in rhesus monkey at 0.3 mg/kg, iv and 1 mg/kg, po; format: ADME, organism-based, Macaca mulatta; conditions: in vivo; outline: as §1
[35] = tested on: Brain; assay: Ex vivo drug level in wild type mdr1a (+/+) CF1 mouse brain at 1 mg/kg, po after 2 hrs; format: ADME, organism-based; design: dose 1 mg/kg, route oral; outline: as §4
[36] = Plasma clearance in Beagle dog at 0.3 mg/kg, iv; format: ADME, organism-based, Canis lupus familiaris; design: dose 0.3 mg/kg, route intravenous; outline: as §1
[37] = Ratio of drug level in brain to plasma in Sprague-Dawley rat at 10 mg/kg, po after 2 hrs; format: ADME, organism-based; design: dose 10 mg/kg, route oral; conditions: read-out: BPR; outline: as §3
[38] = Plasma concentration in Sprague-Dawley rat at 10 mg/kg, po after 2 hrs; format: ADME, organism-based; design: dose 10 mg/kg, route oral; outline: as §3
[39] = Cmax in anesthetized Beagle dog at 3 mg/kg, iv; format: ADME, organism-based, Canis lupus familiaris; design: dose 3 mg/kg, route intravenous; conditions: in vivo; outline: as §5
[40] = target: T1, Histamine H3 receptor; assay: Antagonist activity at human cloned histamine H3 receptor expressed in CHO-K1 cells assessed as inhibition of R-alpha-methylhistamine-induced [35S]GTPgammaS binding; format: functional, cell-based
[41] = tested on: Rattus norvegicus; assay: Increase in tele-methylhistamine level in po dosed Sprague-Dawley rat brain after 2 hrs relative to control; format: functional, organism-based
Outline: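 Male SD rats given vehicle (0.5% methylcellulose) or compound po at 1, 3, 10 mg/kg, co-dosed with pargyline ip. Decapitated at 2 h and brains homogenized. tele-Methylhistamine measured by HPLC with fluorometry after solid-phase extraction. Mean ± SE from five experiments. Compared with vehicle by ANOVA with Dunnett's test.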

Cc1nc2cccc(C(F)(F)F)c2c(=O)n1-c1ccc(OC2CCN(C3CCC3)CC2)cc1
Ratio [1]: 0.7
bioavailability [2]: 46%
Occ90 [3]: 11 nM
bioavailability [4]: 11%
bioavailability [5]: 33%
Cmax [6]: 420 nM
concentration at 2 h [7]: 110 nM
AUC(0-inf) [8]: 1.3 µM·h
Ratio [9]: 0.05
Ki [10]: 3.6 nM
Drug uptake [11]: 0.137 nmol/g
Cmax [12]: 280 nM
IC50 [13]: > 10000 nM
clearance [14]: 24 mL/min/kg
Ki [15]: 3.9 nM
Kp at 2 h [16]: 2.6
Occ90 [17]: 0.15 nmol/g
Activity [18]: Non-toxic
IC50 [19]: > 10000 nM
Drug uptake [20]: 2.3 nmol/g
Occ90 [21]: 58 nM
Activity [22]: Non-toxic
Ki [23]: 2.3 nM
AUC(0-inf) [24]: 1.66 µM·h
AUC(0-inf) [25]: 0.15 µM·h
clearance [26]: 26 mL/min/kg
IC50 [27]: > 10000 nM
concentration at 2 h [28]: 12 nM
Kp at 2 h [29]: 13
Ratio [30]: 2.5
Activity [31]: >90%
IC50 [32]: > 10000 nM
concentration at 2 h [33]: 10 nM
Cmax [34]: 50 nM
Drug uptake [35]: 0.031 nmol/g
clearance [36]: 13 mL/min/kg
Kp at 2 h [37]: 3.3
concentration at 2 h [38]: 700 nM
Cmax [39]: 3200 nM
IC50 [40]: 0.33 nM
Activity [41]: Dose-dependent effect

Source: ChEMBL document CHEMBL1142515, “Synthesis and evaluation of structurally constrained quinazolinone derivatives as potent and selective histamine H3 receptor inverse agonists” (J Med Chem, 2008)
